Test results: publication PMC4911243 (Cancer research, 2016)

Columns and labels:
[1] = tested on: HES1 promoter occupancy in OE33 and 786-0 cells; assay: ChIP assay on the HES1 promoter; format: cell-based, human; conditions: DAPT 15 μM, IMR-1 25 μM
Procedure, shortened: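 OE33 and 786-0 cells were exposed to DAPT, test compound or DMSO vehicle. Chromatin immunoprecipitation used the indicated antibodies against NTC components, and HES1 promoter occupancy was assessed.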

[2] = tested on: Notch-independent cell lines (refractory to DAPT); assay: Colony formation assay, Notch-independent cell lines; format: cell-based, human; conditions: cells refractory to DAPT
[3] = target: Notch ternary complex (CSL, Notch1, Maml1 on DNA) (Homo sapiens, UniProt P46531); assay: in vitro Notch ternary complex; format: biochemical; conditions: for IC50: in vitro NTC assay, dose-response
Sequence of Notch ternary complex (CSL, Notch1, Maml1 on DNA) (P46531 1754-2555 limits assumed): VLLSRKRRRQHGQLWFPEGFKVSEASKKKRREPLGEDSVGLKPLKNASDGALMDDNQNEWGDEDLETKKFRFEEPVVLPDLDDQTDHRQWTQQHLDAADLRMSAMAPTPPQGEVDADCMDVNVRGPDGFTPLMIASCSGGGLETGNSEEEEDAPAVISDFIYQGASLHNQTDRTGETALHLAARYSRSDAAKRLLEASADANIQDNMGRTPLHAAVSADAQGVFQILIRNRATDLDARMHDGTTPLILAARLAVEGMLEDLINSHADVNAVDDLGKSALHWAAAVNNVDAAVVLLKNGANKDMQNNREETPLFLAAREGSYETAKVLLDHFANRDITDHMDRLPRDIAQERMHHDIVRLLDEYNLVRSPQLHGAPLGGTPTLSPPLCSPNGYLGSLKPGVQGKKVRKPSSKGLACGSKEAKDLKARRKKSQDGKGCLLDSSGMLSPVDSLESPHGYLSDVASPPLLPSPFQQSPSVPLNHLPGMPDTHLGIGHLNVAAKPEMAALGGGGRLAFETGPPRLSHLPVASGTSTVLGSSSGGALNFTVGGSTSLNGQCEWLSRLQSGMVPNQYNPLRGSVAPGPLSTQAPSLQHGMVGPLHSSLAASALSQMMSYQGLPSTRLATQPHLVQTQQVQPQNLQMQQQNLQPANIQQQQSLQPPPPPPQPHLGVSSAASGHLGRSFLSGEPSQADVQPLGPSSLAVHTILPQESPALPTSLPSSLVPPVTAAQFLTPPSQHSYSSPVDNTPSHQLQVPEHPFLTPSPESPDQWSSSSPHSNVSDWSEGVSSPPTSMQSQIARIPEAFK
Sequence of Notch ternary complex (CSL, Notch1, Maml1 on DNA) (Q06330 whole entry partner): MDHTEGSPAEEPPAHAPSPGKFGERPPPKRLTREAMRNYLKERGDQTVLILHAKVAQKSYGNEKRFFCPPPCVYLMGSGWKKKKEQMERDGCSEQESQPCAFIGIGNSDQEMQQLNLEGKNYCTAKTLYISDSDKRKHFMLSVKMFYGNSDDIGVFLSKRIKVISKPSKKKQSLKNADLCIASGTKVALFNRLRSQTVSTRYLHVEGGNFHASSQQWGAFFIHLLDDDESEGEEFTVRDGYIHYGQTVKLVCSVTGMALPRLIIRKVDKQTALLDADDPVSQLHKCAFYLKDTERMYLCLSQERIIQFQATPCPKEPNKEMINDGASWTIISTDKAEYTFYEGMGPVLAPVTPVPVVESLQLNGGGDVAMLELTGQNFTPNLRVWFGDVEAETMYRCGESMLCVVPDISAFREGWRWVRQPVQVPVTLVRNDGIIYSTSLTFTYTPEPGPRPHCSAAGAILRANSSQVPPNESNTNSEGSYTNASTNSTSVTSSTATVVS

Notch1 (NICD) = Notch1 (NICD) (Homo sapiens, UniProt P46531); assay: Surface plasmon resonance, binding to NICD; conditions: for mode of binding to Notch1: SPR sensorgrams, dissociation to baseline; for Kd: SPR, equilibrium approach, 1:1 binding model, wild type NICD
Sequence of Notch1 (NICD) (P46531 1754-2555 limits assumed): as the sequence (P46531 1754-2555 limits assumed) above
Procedure, shortened: (§1)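 NICD (wild type or point mutant) was amine-coupled to a CM5 chip. Runs were on a Biacore T200 at 25 °C in 10 mM PBS pH 7.5 with 5% DMSO as running buffer. Signals were corrected against a DMSO control. Dissociation was followed under buffer flow. KD came from equilibrium response (Req) versus test compound concentration, fitted to a 1:1 binding model.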

[4] = Plasma pharmacokinetic profile in mice; format: in vivo, male C57 BL/6 mice; conditions: for signal in plasma: after IMR-1 i.v. 2 mg/kg and i.p. 100 mg/kg, any time point
Procedure, shortened: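 Male C57BL/6 mice received a single test compound dose, either 2 mg/kg i.v. or 100 mg/kg i.p. Plasma was analysed by mass spectrometry (m/z) for parent and acid metabolite. Metabolite PK parameters (Tmax, T1/2, CL, Vss) were calculated on the parent dose. Clearance was referenced to 90 mL/min/kg liver blood flow, and Vss to 0.7 L/kg total body water.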

[5] = tested on: patient-derived esophageal adenocarcinoma xenograft (EAC29 and EAC47); assay: Patient-derived esophageal adenocarcinoma xenograft; format: in vivo
Procedure, shortened: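 Patient-derived esophageal adenocarcinoma tumors were grown in NSG mice to 200 mm3 before treatment began. Mice then received daily i.p. doses of test compound (15 mg/kg), comparator inhibitor (20 mg/kg) or DMSO vehicle. After 24 days, tumors were harvested. Notch target gene transcription was measured by RT-qPCR (TaqMan) and normalized to TBP and HPRT.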

[6] = tested on: Notch target genes (Hes-1, Hey-L) in OE33 and 786-0 cells; assay: RT-qPCR analysis of Notch target genes; format: cell-based, human
Procedure, shortened: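 OE33 and 786-0 cells were treated, then Hes-1 and Hey-L were measured by reverse transcription and TaqMan qPCR. Values were normalized to TBP and HPRT and expressed relative to vehicle (DMSO) control set to 1.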

D. rerio (zebrafish) = assay: Somite formation in zebrafish embryos; format: in vivo; conditions: embryos soaked in 40 μM IMR-1
Procedure, shortened: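 Zebrafish embryos were exposed to test compound at 8 hpf and examined at 13 hpf in coronal view for somites. Controls were untreated, DMSO vehicle, and 100 pg human Notch1 intracellular domain mRNA-injected embryos. The percentage of embryos with somites was scored and compared by Fisher's exact test.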

NICD R2096A = NICD R2096A (Homo sapiens, UniProt P46531, R2095A); assay: Surface plasmon resonance, binding to mutated NICD; conditions: SPR, R2096 substituted by alanine
Sequence of NICD R2096A (P46531 1754-2555 R2095A): as the sequence (P46531 1754-2555 limits assumed) above, with R342A counted along it
Procedure, shortened: as §1

[7] = tested on: OE19 human esophageal adenocarcinoma cells; assay: OE19 xenograft model in nude mouse; format: in vivo; conditions: 15 mg/kg
Procedure, shortened: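 Nude mice received 5 × 10^6 OE19 cells in the flank, and tumors developed over 4 weeks. Mice were treated with test compound at 15 mg/kg or DMSO control. Tumor establishment and body weight were monitored through treatment.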

NICD R2071A = NICD R2071A (Homo sapiens, UniProt P46531, R2070A); assay: Surface plasmon resonance, binding to mutated NICD; conditions: SPR
Sequence of NICD R2071A (P46531 1754-2555 R2070A): as the sequence (P46531 1754-2555 limits assumed) above, with R317A counted along it
Procedure, shortened: as §1

NICD R2105A = NICD R2105A (Homo sapiens, UniProt P46531, R2104A); assay: Surface plasmon resonance, binding to mutated NICD; conditions: SPR, R2105 substituted by alanine
Sequence of NICD R2105A (P46531 1754-2555 R2104A): as the sequence (P46531 1754-2555 limits assumed) above, with R351A counted along it
Procedure, shortened: as §1

[8] = tested on: NICD in OE33 and 786-0 cells; assay: Western analysis of NICD levels; format: cell-based, human; conditions: Western analysis of lysates from ChIP assay cells
Procedure, shortened: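 Lysates came from the same treated OE33 and 786-0 cells used for ChIP (DAPT 15 μM, test compound 25 μM, or DMSO). Western blots were probed with anti-Notch1, anti-cleaved Notch1 (Val1744) and anti-GAPDH antibodies.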

NICD R2061A = NICD R2061A (Homo sapiens, UniProt P46531, R2060A); assay: Surface plasmon resonance, binding to mutated NICD; conditions: SPR
Sequence of NICD R2061A (P46531 1754-2555 R2060A): as the sequence (P46531 1754-2555 limits assumed) above, with R307A counted along it
Procedure, shortened: as §1

[9] = IMR-1A after IMR-1 i.p. 100 mg/kg, mice plasma

## C[C@H](NC(=O)Cc1cc(F)cc(F)c1)C(=O)N[C@H](C(=O)OC(C)(C)C)c1ccccc1 [DAPT, reference compound]
[1]
  occupancy of Maml1 on the HES1 promoter: decreased the occupancy
  occupancy of Notch1 on the HES1 promoter: decreased the occupancy
[2]
  colony formation: refractory

## COc1cc(/C=C2/SC(=S)NC2=O)ccc1OCC(=O)O [IMR-1A]
[3]; in vitro NTC assay IC50
  increase in potency with respect to IMR-1: 50 fold
[3]
  IC50: 0.5 µM
Notch1 (NICD)
  mode of binding to Notch1: non-covalent, reversible binding
  Kd: 2.9 ± 0.6 µM
[4]; [9]
  T1/2: 6.16 h
  Tmax: 0.50 h
[4]; IMR-1A after IMR-1 i.v. 2 mg/kg
  Vss relative to normal volume of total body water (0.7 L/kg): ~ 4 fold
[4]; IMR-1A after IMR-1 i.v. 2 mg/kg, mice plasma
  T1/2: 2.22 h
[4]; IMR-1A after IMR-1 i.v. 2 mg/kg, mice plasma, 2 mg/kg
  CL: 7 mL/min/kg
[4]; after IMR-1 i.p. 100 mg/kg
  time up to which plasma concentrations were quantifiable: up to 24 h
[4]
  signal in plasma: present

## IMR-1
[3]
  IC50: 26 µM
[5]; after 24 days of treatment, both PDX models
  expression level of Notch target genes (Hes1, HeyL, Notch3) in excised tumors: dramatically reduced
[5]; daily i.p. 15 mg/kg
  weight loss or visible signs of adverse effects: without any significant weight loss or other visible signs of adverse effects
[5]; daily i.p., IMR-1 15 mg/kg or DAPT 20 mg/kg, 24 days, vs DMSO
  PDX tumor growth: significantly abrogated growth
[5]; in vivo treatment, summary statement
  general toxicity upon in vivo treatment: no general toxicity was observed
[1]
  occupancy of Maml1 on the HES1 promoter: decreased the occupancy
  occupancy of Notch1 on the HES1 promoter: did not affect the occupancy
[6]; Hes-1, Hey-L, OE33 and 786-0
  Notch target gene transcription: dose-dependent decrease
[6]; treated cells
  transcription of the housekeeping gene HPRT: unaltered
D. rerio (zebrafish)
  embryos with disruption of somite formation: 69.7%
NICD R2096A
  effect of mutation on affinity: No effect
[7]
  adverse effects: no observable adverse effects
[7]; nude mouse, OE19 cells, 4 weeks
  tumor establishment: readily blocks tumor establishment
[7]; throughout the treatment course
  body weight: remained constant
Notch1 (NICD)
  mode of binding to Notch1: non-covalent, reversible binding
  Kd: 11 ± 3 µM
NICD R2071A; NICD R2071A
  Kd: 38.7 µM
NICD R2071A; R2071 replaced with alanine
  decrease in affinity relative to wild type NICD: approximately 5 fold
NICD R2105A
  effect of mutation on affinity: No effect
[8]
  levels of NICD in cells: does not change
[2]
  colony formation: equally resistant
NICD R2061A; NICD R2061A
  Kd: 35.6 µM
NICD R2061A; R2061 replaced with alanine
  decrease in affinity relative to wild type NICD: approximately 5 fold
[4]
  signal in plasma: no signal was detected
[4]; single i.v. 2 mg/kg and i.p. 100 mg/kg, through last sample withdrawal
  clinical signs: did not induce any clinical signs
